Test results published in ChEMBL document CHEMBL1123877, “Metabolic synthesis of arylacetic acid antiinflammatory drugs from arylhexenoic acids. 2. Indomethacin” (1987).

Experiments:
Rattus norvegicus [1] = assay: Plasma drug level was measured in rat yeast induced hyperalgesia assay in presence of indomethacin at a dose of 30 mg/kg for 12 hr.; format: functional
In short: (§1)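 Rats are bled after the yeast hyperalgesia test. 50 μL plasma is mixed with an equal volume of 0.1 N HCl and injected directly on a C-18 reverse-phase HPLC column. Eluent is methanol/0.01 M phosphate pH 4 (65:35), 1.5 mL/min, with UV detection at 254 nm. Parent compound and indomethacin are quantified against standard calibration. Mean ± SEM, n=10.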

Mus musculus [2] = assay: Inhibition of phenylbenzoquinone writhing in mice was tested at the dose of 30 mg/kg for 4 hr; format: functional
In short: (§2)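 Male CD-1 mice, 18-22 g, groups of 10, fasted overnight. Oral dose in 1% methylcellulose (0.1 mL/10 g) at set times before phenylbenzoquinone, 2.0 mg/kg ip. Writhes counted 5-15 min after PBQ. % inhibition = 100 − (drug mean/vehicle mean × 100).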

Rattus norvegicus [3] = assay: Vocalization threshold value was measured in rat yeast induced hyperalgesia assay at a dose of 30 mg/kg for 1 hr.; format: functional
In short: (§3)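 Female Sprague-Dawley rats, 50-60 g, groups of 10, fasted overnight. Brewer's yeast (5% in 0.1 mL) injected subplantar, then oral dosing in 1% methylcellulose. An air-driven piston (2 mm) presses the plantar surface of the normal and yeast-injected paws. The pressure that causes vocalization is read on a manometer in mmHg, tested 3 h after yeast. Normal vs inflamed paw compared by paired t test. Mean ± SEM.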

Rattus norvegicus [4] = assay: Analgesic activity was measured in rat yeast induced hyperalgesia assay at a dose of 10 mg/kg for 1 hr.; format: functional
In short: (§4)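 Female Sprague-Dawley rats, 50-60 g, groups of 10, fasted overnight. Brewer's yeast (5% in 0.1 mL) injected subplantar. Compound given orally in 1% methylcellulose, 0.1 mL/10 g. Each group tested once, always 3 h after yeast. An animal counts as analgesic if vocalization needs ≥25 mmHg on the inflamed paw. Result is percent of animals analgesic.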

Rattus norvegicus [5] = assay: Analgesic activity was measured in rat yeast induced hyperalgesia assay at a dose of 30 mg/kg for 24 hr.; format: functional; in short: as §4
Rattus norvegicus [6] = assay: (§5) Vocalization threshold value was measured in rat yeast induced hyperalgesia assay at a dose of 30 mg/kg for 24 hr.; format: functional; in short: as §3
Rattus norvegicus [7] = assay: Vocalization threshold value was measured in rat yeast induced hyperalgesia assay at a dose of 30 mg/kg for 4 hr.; format: functional; in short: as §3
Rattus norvegicus [8] = assay: (§6) Vocalization threshold value was measured in rat yeast induced hyperalgesia assay at a dose of 10 mg/kg for 8 hr.; format: functional; in short: as §3
Rattus norvegicus [9] = assay: (§7) Vocalization threshold value was measured in rat yeast induced hyperalgesia assay at a dose of 30 mg/kg for 8 hr.; format: functional; in short: as §3
Rattus norvegicus [10] = assay: Analgesic activity was measured in rat yeast induced hyperalgesia assay at a dose of 10 mg/kg for 6 hr.; format: functional; in short: as §4
Rattus norvegicus [11] = assay: Analgesic activity was measured in rat yeast induced hyperalgesia assay at a dose of 10 mg/kg for 8 hr.; format: functional; in short: as §4
Rattus norvegicus [12] = assay: Plasma drug level was measured in rat yeast induced hyperalgesia assay in presence of indomethacin at a dose of 30 mg/kg for 24 hr.; format: functional; in short: as §1
Rattus norvegicus [13] = assay: Plasma drug level was measured in rat yeast induced hyperalgesia assay in presence of drug 6 or 7 at a dose of 30 mg/kg for 8 hr.; format: functional; in short: as §1
Rattus norvegicus [14] = assay: Vocalization threshold value was measured in rat yeast induced hyperalgesia assay at a dose of 10 mg/kg for 1 hr.; format: functional; in short: as §3
Mus musculus [15] = assay: Inhibition of phenylbenzoquinone writhing in mice was tested at the dose of 30 mg/kg for 2 hr; format: functional; in short: as §2
Rattus norvegicus [16] = assay: Plasma drug level was measured in rat yeast induced hyperalgesia assay in presence of drug 6 or 7 at a dose of 30 mg/kg for 4 hr.; format: functional; in short: as §1
Rattus norvegicus [17] = assay: Analgesic activity was measured in rat yeast induced hyperalgesia assay at a dose of 30 mg/kg for 4 hr.; format: functional; in short: as §4
Rattus norvegicus [18] = assay: Plasma drug level was measured in rat yeast induced hyperalgesia assay in presence of indomethacin at a dose of 30 mg/kg for 8 hr.; format: functional; in short: as §1
Rattus norvegicus [19] = assay: as §5; format: functional; remark: listed apart in the source
Rattus norvegicus [20] = assay: Analgesic activity was measured in rat yeast induced hyperalgesia assay at a dose of 30 mg/kg for 12 hr.; format: functional; in short: as §4
Rattus norvegicus [21] = assay: as §7; format: functional; remark: listed apart in the source
Rattus norvegicus [22] = assay: Plasma drug level was measured in rat yeast induced hyperalgesia assay in presence of drug 6 or 7 at a dose of 30 mg/kg for 12 hr; format: functional; in short: as §1
Rattus norvegicus [23] = assay: Analgesic activity was measured in rat yeast induced hyperalgesia assay at a dose of 30 mg/kg for 1 hr.; format: functional; in short: as §4
Rattus norvegicus [24] = assay: Analgesic activity was measured in rat yeast induced hyperalgesia assay at a dose of 30 mg/kg for 8 hr.; format: functional; in short: as §4
Rattus norvegicus [25] = assay: Plasma drug level was measured in rat yeast induced hyperalgesia assay in presence of indomethacin at a dose of 30 mg/kg for 4 hr.; format: functional; in short: as §1
Rattus norvegicus [26] = assay: Vocalization threshold value was measured in rat yeast induced hyperalgesia assay at a dose of 30 mg/kg for 12 hr.; format: functional; in short: as §3
Rattus norvegicus [27] = assay: as §6; format: functional; remark: listed apart in the source
Rattus norvegicus [28] = assay: Vocalization threshold value was measured in rat yeast induced hyperalgesia assay at a dose of 10 mg/kg for 6 hr.; format: functional; in short: as §3
Mus musculus [29] = assay: Inhibition of phenylbenzoquinone writhing in mice was tested at the dose of 30 mg/kg for 1 hr; format: functional; in short: as §2
Rattus norvegicus [30] = assay: (§8) Vocalization threshold value was measured in rat yeast induced hyperalgesia assay at a dose of 10 mg/kg for 4 hr.; format: functional
Rattus norvegicus [31] = assay: Plasma drug level was measured in rat yeast induced hyperalgesia assay in presence of indomethacin at a dose of 10 mg/kg for 1 hr.; format: functional; in short: as §1
Rattus norvegicus [32] = assay: Plasma drug level was measured in rat yeast induced hyperalgesia assay in presence of indomethacin at a dose of 10 mg/kg for 12 hr.; format: functional; in short: as §1
Rattus norvegicus [33] = assay: Analgesic activity was measured in rat yeast induced hyperalgesia assay at a dose of 10 mg/kg for 12 hr.; format: functional; in short: as §4
Rattus norvegicus [34] = assay: Plasma drug level was measured in rat yeast induced hyperalgesia assay in presence of indomethacin at a dose of 10 mg/kg for 24 hr.; format: functional; in short: as §1
Rattus norvegicus [35] = assay: Compound was tested for hyperalgesia activity in rats after perorally administered at 1 hr; details: po
Rattus norvegicus [36] = assay: Vocalization threshold value was measured in rat yeast induced hyperalgesia assay at a dose of 10 mg/kg for 12 hr.; format: functional; in short: as §3
Rattus norvegicus [37] = assay: Plasma drug level was measured in rat yeast induced hyperalgesia assay in presence of indomethacin at a dose of 10 mg/kg for 4 hr.; format: functional; in short: as §1
Mus musculus [38] = assay: Inhibition of phenylbenzoquinone writhing in mice was tested at the dose of 3 mg/kg for 1 hr; format: functional; in short: as §2
Mus musculus [39] = assay: Inhibition of phenylbenzoquinone writhing in mice was tested at the dose of 3 mg/kg for 2 hr; format: functional; in short: as §2
Mus musculus [40] = assay: Compound was tested for […] activity in mice after perorally administered at 1 hr; format: functional; details: po
Rattus norvegicus [41] = assay: Analgesic activity was measured in rat yeast induced hyperalgesia assay at a dose of 10 mg/kg for 4 hr.; format: functional; in short: as §4
Rattus norvegicus [42] = assay: Plasma drug level was measured in rat yeast induced hyperalgesia assay in presence of indomethacin at a dose of 10 mg/kg for 8 hr.; format: functional; in short: as §1
Mus musculus [43] = assay: Inhibition of phenylbenzoquinone writhing in mice was tested at the dose of 3 mg/kg for 4 hr; format: functional; in short: as §2
Rattus norvegicus [44] = assay: Analgesic activity was measured in rat yeast induced hyperalgesia assay at a dose of 10 mg/kg for 24 hr.; format: functional; in short: as §4
Rattus norvegicus [45] = assay: as §8; format: functional; in short: as §3; remark: listed apart in the source
Rattus norvegicus [46] = assay: Vocalization threshold value was measured in rat yeast induced hyperalgesia assay at a dose of 10 mg/kg for 24 hr.; format: functional; in short: as §3
Rattus norvegicus [47] = assay: Plasma drug level was measured in rat yeast induced hyperalgesia assay in presence of drug 6 or 7 at a dose of 30 mg/kg for 1 hr.; format: functional; in short: as §1
Rattus norvegicus [48] = assay: Plasma drug level was measured in rat yeast induced hyperalgesia assay in presence of indomethacin at a dose of 30 mg/kg for 1 hr.; format: functional; in short: as §1
Mus musculus [49] = assay: Inhibition of phenylbenzoquinone writhing in mice was tested at the dose of 30 mg/kg for 6 hr; format: functional; in short: as §2

Compound: COc1ccc2c(c1)c(/C=C/CCCC(=O)O)c(C)n2C(=O)c1ccc(Cl)cc1
- Drug level (Rattus norvegicus [1]): 2.2 µg/mL
- Writhes (Mus musculus [2]): 7.2
- inhibition in vivo at 30 mg/kg (Mus musculus [2]): 65%
- Inflamed (Rattus norvegicus [3]): 25.4 mmHg
- Normal (Rattus norvegicus [3]): 23 mmHg
- Analgesic (Rattus norvegicus [4]): 10%
- Analgesic (Rattus norvegicus [5]): 0%
- Normal (Rattus norvegicus [6]): 24.4 mmHg
- Inflamed (Rattus norvegicus [7]): 26 mmHg
- Normal (Rattus norvegicus [7]): 24.8 mmHg
- Inflamed (Rattus norvegicus [8]): 23.8 mmHg
- Inflamed (Rattus norvegicus [9]): 27.6 mmHg
- Analgesic (Rattus norvegicus [10]): 40%
- Analgesic (Rattus norvegicus [11]): 40%
- Drug level (Rattus norvegicus [12]): 1.6 µg/mL
- Drug level (Rattus norvegicus [13]): 6.1 µg/mL
- Inflamed (Rattus norvegicus [14]): 16.8 mmHg
- Normal (Rattus norvegicus [14]): 24 mmHg
- Writhes (Mus musculus [15]): 15.3
- inhibition in vivo at 30 mg/kg (Mus musculus [15]): 26%
- Drug level (Rattus norvegicus [16]): 24.1 µg/mL
- Analgesic (Rattus norvegicus [17]): 60%
- Drug level (Rattus norvegicus [18]): 2.1 µg/mL
- Inflamed (Rattus norvegicus [19]): 13 mmHg
- Analgesic (Rattus norvegicus [20]): 60%
- Normal (Rattus norvegicus [21]): 25.6 mmHg
- Drug level (Rattus norvegicus [22]): 1.1 µg/mL
- Analgesic (Rattus norvegicus [23]): 60%
- Analgesic (Rattus norvegicus [24]): 100%
- Drug level (Rattus norvegicus [25]): 2.2 µg/mL
- Inflamed (Rattus norvegicus [26]): 25 mmHg
- Normal (Rattus norvegicus [26]): 25.2 mmHg
- Normal (Rattus norvegicus [27]): 23.2 mmHg
- Inflamed (Rattus norvegicus [28]): 21.6 mmHg
- Normal (Rattus norvegicus [28]): 22 mmHg
- Writhes (Mus musculus [29]): 16.4
- inhibition in vivo at 30 mg/kg (Mus musculus [29]): 20%

Compound: COc1ccc2c(c1)c(CC(=O)O)c(C)n2C(=O)c1ccc(Cl)cc1 [INDOMETHACIN]
- Inflamed (Rattus norvegicus [30]): 32 mmHg
- Drug level (Rattus norvegicus [31]): 21 µg/mL
- Drug level (Rattus norvegicus [32]): 9.8 µg/mL
- Analgesic (Rattus norvegicus [33]): 0%
- Drug level (Rattus norvegicus [34]): 3.3 µg/mL
- ED50 (Rattus norvegicus [35]): 5 mg/kg
- Inflamed (Rattus norvegicus [36]): 15.6 mmHg
- Normal (Rattus norvegicus [36]): 24.4 mmHg
- Drug level (Rattus norvegicus [37]): 38 µg/mL
- Writhes (Mus musculus [38]): 4.8
- inhibition in vivo at 3 mg/kg (Mus musculus [38]): 89%
- Analgesic (Rattus norvegicus [4]): 70%
- Writhes (Mus musculus [39]): 38.3
- inhibition in vivo at 3 mg/kg (Mus musculus [39]): 16%
- ED50 (Mus musculus [40]): 3 mg/kg
- Inflamed (Rattus norvegicus [8]): 28.4 mmHg
- Analgesic (Rattus norvegicus [41]): 100%
- Analgesic (Rattus norvegicus [11]): 40%
- Drug level (Rattus norvegicus [42]): 21 µg/mL
- Writhes (Mus musculus [43]): 32.9
- inhibition in vivo at 3 mg/kg (Mus musculus [43]): 28%
- Inflamed (Rattus norvegicus [14]): 30 mmHg
- Normal (Rattus norvegicus [14]): 27.9 mmHg
- Analgesic (Rattus norvegicus [44]): 0%
- Normal (Rattus norvegicus [45]): 26.8 mmHg
- Inflamed (Rattus norvegicus [46]): 16 mmHg
- Normal (Rattus norvegicus [46]): 22.4 mmHg
- Normal (Rattus norvegicus [27]): 28.4 mmHg

Compound: COc1ccc2c(c1)c(/C=C/CC(=O)O)c(C)n2C(=O)c1ccc(Cl)cc1
- Drug level (Rattus norvegicus [47]): 26 µg/mL
- Drug level (Rattus norvegicus [48]): <1 µg/mL
- Writhes (Mus musculus [49]): 29.5
- inhibition in vivo at 30 mg/kg (Mus musculus [49]): 28%
- Writhes (Mus musculus [2]): 23
- inhibition in vivo at 30 mg/kg (Mus musculus [2]): 46%
- Inflamed (Rattus norvegicus [3]): 14.2 mmHg
- Inflamed (Rattus norvegicus [7]): 20.2 mmHg
- Normal (Rattus norvegicus [7]): 23.4 mmHg
- Inflamed (Rattus norvegicus [9]): 21.6 mmHg
- Drug level (Rattus norvegicus [13]): 10 µg/mL
- Normal (Rattus norvegicus [14]): 25.8 mmHg
- Writhes (Mus musculus [15]): 28.6
- inhibition in vivo at 30 mg/kg (Mus musculus [15]): 32%
- Drug level (Rattus norvegicus [16]): 17 µg/mL
- Analgesic (Rattus norvegicus [17]): 30%
- Drug level (Rattus norvegicus [18]): <1 µg/mL
- Normal (Rattus norvegicus [21]): 25.4 mmHg
- Analgesic (Rattus norvegicus [23]): 10%
- Analgesic (Rattus norvegicus [24]): 30%
- Drug level (Rattus norvegicus [25]): <1 µg/mL
- Writhes (Mus musculus [29]): 34
- inhibition in vivo at 30 mg/kg (Mus musculus [29]): 19%
